The source made the active and inactive calls. The rule behind the calls is not given here.
Legend:
[1] = Lipophilicity index (Rm) (HPLC); assay type: physicochemical
L1210 = assay: Inhibition murine leukemia L1210 cell growth in culture; assay type: functional, cell-based; settings: Mus musculus
Method in brief: (§1)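 IC50 is the drug concentration, in nM, that inhibits growth of the cultured cell line by 50%.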

[2] = test system: Lewis lung carcinoma cell line; assay: Percentage increase in life span of tumor bearing animals compared to non treated, tumor-bearing controls when treated at the optimal dose of 45 mg/kg/day intraperitoneally; assay type: functional; settings: Mus musculus, ip, route intraperitoneal
[3] = Selectivity ratio of IC50 of HCT to IC50 of L1210 cell lines; assay type: functional
[4] = Base strength is expressed as pKa, determined in water at 25 degrees Centigrade by spectrophotometric method.; assay type: physicochemical
HCT-8 = assay: Inhibition of human colon tumor (HCT-8) cell growth in culture; assay type: functional, cell-based; method in brief: as §1
P388 [5] = assay: Percentage increase in life span of tumor bearing animals compared to non treated, tumor-bearing controls when treated at the optimal dose of 65 mg/kg/day intraperitoneally; assay type: functional; settings: Mus musculus, P388, ip; route intraperitoneal
P388 [6] = assay: Percentage increase in life span of tumor bearing animals compared to non treated, tumor-bearing controls when treated at the optimal dose of 100 mg/kg/day ip (P388); assay type: functional; settings: Mus musculus, route intraperitoneal
[7] = test system: Lewis lung carcinoma cell line; assay: Percentage increase in life span of tumor bearing animals compared to non treated, tumor-bearing controls when treated at the optimal dose of 150 mg/kg/day ip (LL); assay type: functional; settings: Mus musculus
[8] = test system: Lewis lung carcinoma cell line; assay: Percentage increase in life span of tumor bearing animals compared to non treated, tumor-bearing controls when treated at the optimal dose of 20 mg/kg/day ip (LL); assay type: functional, organism-based; settings: Mus musculus
P388 [9] = assay: Percentage increase in life span of tumor bearing animals compared to non treated, tumor-bearing controls when treated at the optimal dose of 13.3 mg/kg/day ip (P388); assay type: functional; settings: Mus musculus, route intraperitoneal
P388 [10] = assay: Percentage increase in life span of tumor bearing animals compared to non treated, tumor-bearing controls when treated at the optimal dose of 225 mg/kg/day ip (P388); assay type: functional; settings: Mus musculus, route intraperitoneal
P388 [11] = assay: (§2) Percentage increase in life span of compound-treated, tumor bearing animals compared to non treated, tumor-bearing controls when treated at the optimal dose of 100 mg/kg; assay type: functional; settings: Mus musculus
[12] = test system: Lewis lung carcinoma cell line; assay: as §2; assay type: functional; settings: Mus musculus
P388 [13] = assay: (§3) Percentage increase in life span of tumor bearing animals compared to non treated, tumor-bearing controls when treated at the optimal dose of 30 mg/kg/day intraperitoneally; assay type: functional; settings: Mus musculus, P388, ip; route intraperitoneal
[14] = test system: Lewis lung carcinoma cell line; assay: as §3; assay type: functional; settings: Mus musculus, ip, route intraperitoneal
P388 [15] = assay: (§4) Percentage increase in life span of tumor bearing animals compared to non treated, tumor-bearing controls when treated at the optimal dose of 65 mg/kg/day intraperitoneally; IA denotes inactive; assay type: functional, organism-based; settings: Mus musculus
Method in brief: (§5)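 Drug was given ip in 0.1 mL 30% v/v ethanol/water. For P388, 10^6 cells were inoculated ip and dosing was on days 1, 5 and 9, with >20% significant. For Lewis lung, 10^6 cells were inoculated iv and dosing was on days 5, 9 and 13, with >40% significant. The read-out is % lifespan increase over untreated controls.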

[16] = test system: Lewis lung carcinoma cell line; assay: as §4; assay type: functional, organism-based; settings: Mus musculus; method in brief: as §5
P388 [17] = assay: Percentage increase in life span of tumor bearing animals compared to non treated, tumor-bearing controls when treated at the optimal dose of 13.3 mg/kg/day intraperitoneally; assay type: functional; settings: Mus musculus, P388, ip; route intraperitoneal
[18] = test system: Lewis lung carcinoma cell line; assay: Percentage increase in life span of tumor bearing animals compared to non treated, tumor-bearing controls when administered intraperitoneally; IA denotes inactive; assay type: functional; settings: Mus musculus; method in brief: as §5

Compound	Rm [1]	IC50 (L1210)	Ratio [3]	IC50 (HCT-8)	also measured
COc1cccc2cc3cccc(C(=O)NCCN(C)C)c3nc12.Cl	-0.31	12 nM	15	180 nM	ILS at 45 mg/kg/day [2]: 54%; pKa [4]: 3.87; ILS at 65 mg/kg/day (P388 [5]): 70%
CN(C)CCCCCCNC(=O)c1cccc2cc3ccccc3nc12.Cl	0.28	550 nM	3.6	1960 nM	ILS at 100 mg/kg/day (P388 [6]): 32%; ILS [7]: inactive
Cl.Cl.O=C(NCCNCCO)c1cccc2cc3ccccc3nc12	-0.22	240 nM	7.5	1800 nM	ILS [8]: inactive; ILS at 13.3 mg/kg/day (P388 [9]): 22%
CN(C)CCCCCNC(=O)c1cccc2cc3ccccc3nc12.Cl	0.12	450 nM	4	1800 nM	ILS at 225 mg/kg/day (P388 [10]): 34%; ILS at 150 mg/kg/day ([7]; route intraperitoneal): 83%
Cc1ccc2cc3cccc(C(=O)NCCN(C)C)c3nc2c1.Cl.Cl	-0.1	121 nM	5.4 Ratio	658 nM	ILS at 100 mg/kg (P388 [11]): 82%; ILS at 100 mg/kg [12]: 106%
Cc1cccc2cc3cccc(C(=O)NCCN(C)C)c3nc12.Cl.Cl	-0.17	4.3 nM	12.6	54 nM	ILS at 30 mg/kg/day (P388 [13]): 87%; ILS at 30 mg/kg/day [14]: 120%
CNCCNC(=O)c1cccc2cc3ccccc3nc12.Cl.Cl	-0.27	240 nM	2.6	620 nM	ILS (P388 [15]): inactive; ILS [16]: inactive
Cl.Cl.NCCNC(=O)c1cccc2cc3ccccc3nc12	-0.28	275 nM	5.8	1600 nM	ILS at 13.3 mg/kg/day (P388 [17]): 24%; ILS [18]: inactive

Source: ChEMBL document CHEMBL1123878, “Potential antitumor agents. 50. In vivo solid-tumor activity of derivatives of N-[2-(dimethylamino)ethyl]acridine-4-carboxamide” (J Med Chem, 1987)
